MEKK2wt PB1 HTS – modulators of MEK5 binding to wildtype MEKK2, primary screen, biochemical, multiplex bead flow cytometry, Alexa488-MEK5; Mitogen-activated protein kinase kinase kinase 2 (Homo sapiens), Q9Y2U5; Alexa488-MEK5 binding to MEKK2 WT; actives lie on both sides; binding response (% of control), % at 10 µM; hit rate 1.1% among 290,000; AID 1531, 2009; in the data active = binding response below about 67% or above about 130%
DNA FID counter – compounds displacing fluorescent DNA intercalator, primary screen, artefact control for HCV NS3 helicase inhibitor project, biochemical, FID fluorescence. DNA fluorescent intercalator displacement. inhibition, % at 7.9 µM. hit rate 0.17% among 290,000; in the data active = inhibition above about 37%;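 also: higher means more ethidium bromide displaced from hairpin DNA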
HCV NS3 hel inh – inhibitors of HCV NS3 helicase, primary screen, biochemical, Cy5 molecular beacon fluorescence. Hepatitis C virus NS3 helicase. NS3 helicase DNA unwinding. inhibition, % at 10.9 µM. hit rate 0.56% among 290,000. AID 1800, 2009;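 active = inhibition above the mean of all tested compounds plus 3 SD, set per campaign, cut at about 35% in these data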
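Test system: hepatitis C virus NS3 helicase domain fragment enzyme. Also added: annealed dual-labelled DNA beacon duplex, ATP-started. Timing: 60 min unwinding reaction at 25 °C after ATP addition. Technique: Cy5 fluorescence. Measure: % inhibition of unwinding.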
T cruzi repl – inhibitors of intracellular T. cruzi growth, primary screen, luminescence, NIH3T3 host cells; T. cruzi beta-gal in NIH3T3, 90 h; inhibition, % (concentration not given with the values); hit rate 1.4% among 300,000;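 active = mean inhibition across valid replicates above about 55%, limit read from the data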;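 also: signal also drops with host cell toxicity which is not excluded here; higher percent means less beta-gal luminescence so fewer parasites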
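compound dosing = single 50 nL compound addition per well in DMSO | material = NIH/3T3 host cells with β-galactosidase reporter T. cruzi | input = 5,000 host fibroblasts per well | timing = ≥90 h infection period, 3 h prior cell attachment | read-out basis = percent inhibition of parasite-derived β-gal signal | detection = GalScreen β-gal luminescence, detergent lysis, 60 min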
MEKK3 PB1 HTS – modulators of MEKK3-MEK5 PB1 binding, primary screen, biochemical, wildtype MEKK3, multiplex bead flow cytometry, Alexa488-MEK5. bead-based flow cytometry, Alexa488-MEK5 binding to MEKK3; actives lie on both sides; 0 = blocked by unlabeled MEK5, 100 = vehicle. binding response (% of control), % at 10 µM. hit rate 1.4% among 290,000;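 active = binding response more than 3 SD above or below the average of its plate-row segment, actives on both sides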;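 also: Alexa488 bead fluorescence after subtracting the streptavidin-only scavenger bead signal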
Target sequence (Q99759 whole entry, looked up): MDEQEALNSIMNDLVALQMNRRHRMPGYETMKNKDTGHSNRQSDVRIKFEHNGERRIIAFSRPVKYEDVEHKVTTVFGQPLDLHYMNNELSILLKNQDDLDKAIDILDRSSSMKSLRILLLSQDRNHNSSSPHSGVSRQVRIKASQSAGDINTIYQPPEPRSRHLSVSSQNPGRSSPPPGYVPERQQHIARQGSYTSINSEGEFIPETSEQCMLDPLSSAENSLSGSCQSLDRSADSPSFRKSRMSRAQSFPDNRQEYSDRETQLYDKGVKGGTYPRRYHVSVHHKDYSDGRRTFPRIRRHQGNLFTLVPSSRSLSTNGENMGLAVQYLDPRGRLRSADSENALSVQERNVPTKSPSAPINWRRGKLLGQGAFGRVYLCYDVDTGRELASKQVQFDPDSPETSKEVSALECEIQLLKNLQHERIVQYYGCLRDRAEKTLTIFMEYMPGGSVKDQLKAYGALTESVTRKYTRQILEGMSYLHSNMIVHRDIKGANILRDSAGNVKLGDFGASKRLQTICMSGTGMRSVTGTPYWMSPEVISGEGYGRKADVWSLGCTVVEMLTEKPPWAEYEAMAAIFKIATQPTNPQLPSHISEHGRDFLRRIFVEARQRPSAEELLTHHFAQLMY
MEKK2mut PB1 HTS – MEK5 binding signal on mutant MEKK2 PB1, primary screen, biochemical, multiplex bead flow cytometry, Alexa488-MEK5. Alexa488-MEK5 binding to MEKK2 mutant. percent response, % at 10 µM. hit rate 0.35% among 290,000. AID 1530, 2009; in the data active = percent response above about 24%, passing the limit was not always enough
Hits are given with their value; – = inactive; · = no result given; ! = not confirmed by another sample; [ ] = dose if it differs, or a comment. Most compounds without a hit are left out; they make up all but 4.1% or so of the library.

SMILES	MEKK2wt PB1 HTS	DNA FID counter	HCV NS3 hel inh	T cruzi repl	MEKK3 PB1 HTS	MEKK2mut PB1 HTS
COCCN1CCN(Cc2nc(Cc3ccc(OC)c(OC)c3)no2)CC1	–	–	–	–	–	–
Cc1cc(C)nc(SCC(=O)N2CCCCC2)n1	-2.0	–	–	–	–	–
c1ccc(-c2nc(NCCCN3CCOCC3)c3ccccc3n2)cc1	–	55	–	–	–	–
COc1ccc(C(=O)Nc2ccccc2)cc1NC(=O)c1ccc([N+](=O)[O-])cc1	–	–	–	61	–	–
O=C(OCc1ccccc1F)c1cnc(Cl)c(Cl)c1	-10[inhibitor]	–	–	–	0.0[inhibitor]	–
O=C(NC1CCCN(CCc2ccccc2)C1)C1CCCC1 (configuration not stated)	–	–	–	55	–	–
COc1ccc(NCc2nc3ccccc3n2CCOc2ccccc2)cc1	–	–	–	68.9	–	–
O=C1NN(c2ccccc2)C(=O)/C1=C/c1ccc(-c2ccc(C(=O)O)cc2)o1	–	–	–	–	–	–
O=C(CCC1CCCC1)NCc1ccccn1	–	–	–	–	–	–
O=C(O)c1ccccc1NC1CCCCC1NS(=O)(=O)c1ccccc1 (configuration not stated)	–	–	–	–	–	–
O=C(O)c1cccc(-c2ccc(/C=N/n3cnc4sc5c(c4c3=O)CCCC5)o2)c1	–	–	–	–	–	–
Cc1ccc(NC(C)C(=O)N/N=C/c2ccc([N+](=O)[O-])s2)cc1 (configuration not stated)	–	–	–	82.1	–	–
CCCn1c(SCC(=O)Nc2nccs2)nnc1-c1cccnc1	–	–	–	–	–	–
CC(C)C(=O)NC(=S)Nc1ccccc1N1CCN(C(=O)c2ccc(Cl)cc2)CC1	–	–	–	64	–	–
CC(C)N1CCc2c(sc(NC(=O)c3ccc4ccccc4c3)c2C(N)=O)C1	134.0	–	–	–	–	–
CCOc1ccc(-c2c[n+]3c(n2-c2ccccc2)CCCCC3)cc1	–	–	–	66	–	–
COc1cccc(N2CCN(c3nc(C)cc(C)c3C#N)CC2)c1	–	–	–	–	–	–
Cc1c(-c2cccc(Cl)c2)nc2ccccc2c1C(=O)OCC(=O)Nc1ccc2c(c1)OCO2	–	–	–	55	–	–
CCOc1ccc(NC2OC(CO)C(O)C(O)C2O)c([N+](=O)[O-])c1 (configuration not stated)	–	–	–	–	–	–
O=C(Nc1nc(-c2cc3ccccc3oc2=O)cs1)c1ccc(Br)o1	–	–	–	–	–	–
CCS(=O)(=O)CCn1c([N+](=O)[O-])cnc1C	-9.0	–	–	–	–	–
O=C(NCCc1ccc(Cl)cc1)c1cc(-c2ccccn2)nc2ccccc12	–	–	–	–	–	–
Cc1cc(C)cc(NC(=O)NCc2c(-c3ccccc3)noc2C)c1	–	–	–	–	–	–
CC1Cc2cc(/C(O)=C3/C(=O)C(=O)N(CCCn4ccnc4)C3c3cccc([N+](=O)[O-])c3)ccc2O1 (configuration not stated)	–	–	–	–	–	–
O=C(COc1ccc(Cl)cc1)OCc1csc(Nc2ccccc2)n1	–	–	–	–	–	–
SMILES	MEKK2wt PB1 HTS	DNA FID counter	HCV NS3 hel inh	T cruzi repl	MEKK3 PB1 HTS	MEKK2mut PB1 HTS
CCOC(=O)c1c(C)n(CC(O)CN(C)C)c2cc(Br)c(OC)cc12 (configuration not stated)	–	–	–	79	–	–
Cc1ccc(S(=O)(=O)NCC(c2cccnc2)N2CCN(Cc3ccccc3)CC2)cc1 (configuration not stated)	–	–	–	57	–	–
CN(C)c1ncc(CN2CCC(CO)(CCCc3ccccc3)CC2)s1	–	–	–	56	–	–
CCCCCCCc1c(O)nc(SCCN2CCOCC2)[nH]c1=O	–	–	–	–	–	–
O=S(=O)(c1ccc(-c2csc(-c3cccnc3)n2)cc1)N1CCCCC1	–	–	–	66	–	–
COc1ccc(OC)c(CCNC(=O)CN2C(=O)COc3ccc(S(=O)(=O)N4CCOCC4)cc32)c1	–	–	–	–	–	–
CC(C)(C)c1nnc(NC(=O)Nc2ccc(Cl)cc2)s1	-4.0	–	–	–	–	–
COc1ccccc1C(=O)Nc1ccc2c(c1)nc1n2CCN(C2CCCCC2)C1	-12	–	–	–	–	–
O=C(CN1CCN(c2ccccn2)CC1)Nc1ccc([N+](=O)[O-])cc1C(=O)Nc1ccccc1F	–	–	–	–	–	–
O=C1c2cccc3cccc(c23)C(=O)N1CC1CCN(CC(O)COc2ccc3ccccc3c2)CC1 (configuration not stated)	·	·	·	66	·	·
O=C(CCc1ccc(S(=O)(=O)NCc2ccccc2)cc1)N1CCN(Cc2ccc3c(c2)OCO3)CC1	–	–	–	59	–	–
Nc1c2ccccc2nc2ccccc12	–	51	–	69!	–	–
CCOc1ccc(S(=O)(=O)N2CCCC(C(=O)NCCN3CCOCC3)C2)cc1Cl (configuration not stated)	–	–	–	–	–	–
Cn1nc([N+](=O)[O-])nc1Sc1ccc(Cl)cc1	–	–	–	68.6	–	–
O=C(O)c1ccc(N/N=C/c2cc3ccccc3nc2Cl)cc1	–	–	–	–	–	–
CCC1CCCCN1CCCNC(=O)c1cn(CC)c2ccc(S(=O)(=O)N3CCc4ccccc4C3)cc2c1=O (configuration not stated)	–	49	–	–	–	–
N#CC1=C(SCC(N)=O)NC2=C(C(=O)c3ccccc32)C1c1ccc(Cl)cc1 (configuration not stated)	–	–	–	–	–	–
O=C(CNC(=O)OCc1ccccc1)NC1CCCCCC1	–	–	–	–	–	–
CCN(C(=O)CN1C(=O)COc2ccc(S(=O)(=O)N3CCCCCC3)cc21)c1cccc(C)c1	–	–	–	–	–	–
Cc1nn(CC(=O)NCCCN2CCC(Cc3ccccc3)CC2)c(=O)c2cc(-c3ccccc3)nn12	161	–	–	–	–	48
Cc1ccc(NC(=O)C2CCCN2S(=O)(=O)c2ccc(-c3ccc(=O)[nH]n3)s2)c(C)c1 (configuration not stated)	–	–	–	–	–	–
